The values that follow come from ChEMBL document CHEMBL3758148, “4-Phenylpyridin-2-one Derivatives: A Novel Class of Positive Allosteric Modulator of the M1 Muscarinic Acetylcholine Receptor” (J Med Chem, 2016).

Assay [1] deals with T1, Muscarinic acetylcholine receptor M1 (Homo sapiens) (UniProt P11229).
T1 sequence (whole entry): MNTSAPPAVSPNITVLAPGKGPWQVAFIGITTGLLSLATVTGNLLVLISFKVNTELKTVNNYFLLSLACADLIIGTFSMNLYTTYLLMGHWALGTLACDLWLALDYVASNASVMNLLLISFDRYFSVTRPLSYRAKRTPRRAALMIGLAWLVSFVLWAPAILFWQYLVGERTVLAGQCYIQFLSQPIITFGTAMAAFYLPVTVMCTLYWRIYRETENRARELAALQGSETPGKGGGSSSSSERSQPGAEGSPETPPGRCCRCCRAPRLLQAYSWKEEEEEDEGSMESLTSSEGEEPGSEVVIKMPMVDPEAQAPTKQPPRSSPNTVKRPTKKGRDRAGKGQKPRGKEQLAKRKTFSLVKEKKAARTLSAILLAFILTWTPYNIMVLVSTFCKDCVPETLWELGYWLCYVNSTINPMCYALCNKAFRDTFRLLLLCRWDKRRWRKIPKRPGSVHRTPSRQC
The experiment in a line: Positive allosteric modulation of human muscarinic M1 receptor expressed in CHO Flp-In cells assessed as functional cooperativity with acetylcholine measured as IP1 accumulation after 1 hr by HTRF method. The class given is cell-based. In short, it runs like this: (§1)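 Suspended Flp-In CHO cells stably expressing hM1, stimulated at 10⁶ cells/ml in HEPES buffer with 50 mM LiCl, pH 7.4, using increasing ACh with or without increasing modulator, 1 h at 37 °C, 5% CO2. IP1 read by HTRF (665/590 nm ratio). Curves fitted globally to the operational model of allosterism, with KB fixed from binding. Mean ± SEM, ≥3 experiments in duplicate.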

In assay [2] the target is T1, Muscarinic acetylcholine receptor M1 (Homo sapiens). The experiment in a line: Allosteric agonist activity at human muscarinic M1 receptor expressed in CHO Flp-In cells assessed as intrinsic activity measured as IP1 accumulation after 1 hr by HTRF method. The format is functional, cell-based. In short, it runs like this:
as §1

The target of assay [3] is T2, Muscarinic acetylcholine receptor M2 (Homo sapiens) (UniProt P08172).
T2 sequence (whole entry): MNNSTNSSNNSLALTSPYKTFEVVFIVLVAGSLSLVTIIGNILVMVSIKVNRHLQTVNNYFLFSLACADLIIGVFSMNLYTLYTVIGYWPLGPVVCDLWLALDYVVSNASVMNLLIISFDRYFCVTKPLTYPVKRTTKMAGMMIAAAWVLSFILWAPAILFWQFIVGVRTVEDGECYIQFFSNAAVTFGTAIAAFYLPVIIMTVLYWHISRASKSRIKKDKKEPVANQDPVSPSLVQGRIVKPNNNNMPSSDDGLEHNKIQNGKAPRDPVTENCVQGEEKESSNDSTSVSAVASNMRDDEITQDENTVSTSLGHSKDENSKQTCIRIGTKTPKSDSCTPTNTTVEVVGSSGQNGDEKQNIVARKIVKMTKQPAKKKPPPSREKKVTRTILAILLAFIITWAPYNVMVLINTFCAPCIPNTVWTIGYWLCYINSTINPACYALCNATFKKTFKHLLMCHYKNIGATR
The experiment in a line: Displacement of [3H]NMS from human muscarinic M2 receptor expressed in CHO Flp-In cells up to 10 uM after 1 hr by microbeta liquid scintillation counting-based radioligand binding assay. The format is cell-based. In short, it runs like this: (§2)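 Whole Flp-In CHO cells expressing hM2, hM3, hM4 or hM5 were incubated with [3H]NMS, ACh and modulator up to 10 μM in HEPES-buffered saline pH 7.4, 1 h at 37 °C. Bound radioactivity was counted by scintillation after two ice-cold saline washes.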

Assay [4] has as its target Muscarinic acetylcholine receptor M3 (Homo sapiens) (UniProt P20309). The experiment in a line: Displacement of [3H]NMS from human muscarinic M3 receptor expressed in CHO Flp-In cells up to 10 uM after 1 hr by microbeta liquid scintillation counting-based radioligand binding assay. The format is cell-based. In short, it runs like this: as §2
In general terms: Displacement assays read how much labelled ligand stays bound in the presence of the test substance.

Assay [5] deals with T3, Muscarinic acetylcholine receptor M4 (Homo sapiens) (UniProt P08173).
T3 sequence (whole entry): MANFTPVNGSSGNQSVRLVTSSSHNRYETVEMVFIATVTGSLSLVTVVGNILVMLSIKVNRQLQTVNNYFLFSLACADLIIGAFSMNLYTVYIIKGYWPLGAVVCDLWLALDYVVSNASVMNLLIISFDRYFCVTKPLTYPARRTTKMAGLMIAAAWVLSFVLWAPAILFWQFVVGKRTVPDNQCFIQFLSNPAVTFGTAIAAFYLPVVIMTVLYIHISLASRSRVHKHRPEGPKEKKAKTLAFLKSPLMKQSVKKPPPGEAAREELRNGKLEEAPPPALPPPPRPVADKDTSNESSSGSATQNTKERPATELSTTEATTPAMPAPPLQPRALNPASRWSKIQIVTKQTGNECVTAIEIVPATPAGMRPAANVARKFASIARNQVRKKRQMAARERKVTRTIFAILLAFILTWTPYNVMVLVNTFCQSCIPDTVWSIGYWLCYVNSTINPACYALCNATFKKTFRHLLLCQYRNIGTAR
The assay can be described thus: Displacement of [3H]NMS from human muscarinic M4 receptor expressed in CHO Flp-In cells up to 10 uM after 1 hr by microbeta liquid scintillation counting-based radioligand binding assay. The format is cell-based. In short, it runs like this: as §2

Assay [6] has as its target T4, Muscarinic acetylcholine receptor M5 (Homo sapiens) (UniProt P08912).
T4 sequence (whole entry): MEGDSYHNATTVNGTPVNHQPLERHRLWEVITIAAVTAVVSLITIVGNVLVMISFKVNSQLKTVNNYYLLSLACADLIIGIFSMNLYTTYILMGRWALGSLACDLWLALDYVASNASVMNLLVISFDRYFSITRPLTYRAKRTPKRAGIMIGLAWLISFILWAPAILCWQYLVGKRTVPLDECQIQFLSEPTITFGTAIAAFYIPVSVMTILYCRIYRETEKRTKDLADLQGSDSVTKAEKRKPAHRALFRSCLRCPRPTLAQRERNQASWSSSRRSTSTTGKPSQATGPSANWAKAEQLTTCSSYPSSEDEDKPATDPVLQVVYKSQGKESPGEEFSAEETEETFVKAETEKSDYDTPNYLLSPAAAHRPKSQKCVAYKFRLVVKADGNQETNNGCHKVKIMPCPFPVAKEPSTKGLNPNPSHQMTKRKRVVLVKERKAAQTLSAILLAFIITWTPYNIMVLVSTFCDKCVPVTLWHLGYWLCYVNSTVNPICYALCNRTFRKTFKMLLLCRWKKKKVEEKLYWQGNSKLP
The assay can be described thus: Displacement of [3H]NMS from human muscarinic M5 receptor expressed in CHO Flp-In cells up to 10 uM after 1 hr by microbeta liquid scintillation counting-based radioligand binding assay. The class given is cell-based. Summed up: as §2

In assay [7] the target is T1, Muscarinic acetylcholine receptor M1 (Homo sapiens). The assay can be described thus: Displacement of [3H]NMS from human muscarinic M1 receptor expressed in CHO Flp-In cells after 1 hr by microbeta liquid scintillation counting-based radioligand binding assay. The class given is cell-based. Summed up: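 Intact adherent Flp-In CHO cells expressing hM1 (10⁴ cells/well), incubated with 0.2 nM [3H]NMS, varying ACh and modulator in HEPES-buffered saline pH 7.4 for 1 h at 37 °C. Washed with ice-cold 0.9% NaCl, then scintillation counted. Fitted to an allosteric ternary complex model with [3H]NMS KA 0.2 nM. Mean ± SEM, ≥3 experiments in duplicate.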

SMILES strings stand for the structures. The source made the active and inactive calls. The calls are words filed in the database; no cut-off is given here.

Chain of Muscarinic acetylcholine receptor M3 (Homo sapiens) (P20309 whole entry, looked up): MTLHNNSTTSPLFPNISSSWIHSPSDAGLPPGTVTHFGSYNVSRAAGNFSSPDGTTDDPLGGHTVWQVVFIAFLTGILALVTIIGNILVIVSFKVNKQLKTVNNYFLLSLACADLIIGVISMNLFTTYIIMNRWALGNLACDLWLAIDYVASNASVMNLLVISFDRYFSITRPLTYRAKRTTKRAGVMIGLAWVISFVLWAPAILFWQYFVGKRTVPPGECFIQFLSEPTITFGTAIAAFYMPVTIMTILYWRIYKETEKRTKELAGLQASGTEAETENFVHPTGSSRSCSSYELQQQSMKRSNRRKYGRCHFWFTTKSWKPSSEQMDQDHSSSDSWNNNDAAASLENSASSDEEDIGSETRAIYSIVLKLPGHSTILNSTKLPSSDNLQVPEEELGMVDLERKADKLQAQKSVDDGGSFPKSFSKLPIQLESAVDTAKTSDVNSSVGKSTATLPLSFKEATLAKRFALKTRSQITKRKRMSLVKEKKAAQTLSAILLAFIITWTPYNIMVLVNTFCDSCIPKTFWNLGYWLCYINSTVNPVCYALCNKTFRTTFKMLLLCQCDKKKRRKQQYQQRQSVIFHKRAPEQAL

As to `COc1ccc(Cn2cc(C(=O)O)c(=O)c3ccccc32)cc1`, in assay [1], the log(activity) is 1.84. Besides, the Intrinsic activity in assay [2] was 0.22. The log(IA) in assay [2] is -0.6. The result in assay [3], in assay [4], in assay [5] and in assay [6] was inactive.

In general, pKb refers to −log10 of the Kb, conventionally taken in molar units. Lower therefore signals a large Kb. Take `Cn1cc(-c2ccc(COc3ccccc3-c3ccn([C@H]4CCCC[C@@H]4O)c(=O)c3)cc2)cn1` (racemic): the Kb in assay [7] was 43 µM. Besides, the pKb in assay [7] was determined as 4.37. The log(activity) in assay [1] is 2.3. In assay [2], the Intrinsic activity is 0.21. Also, in assay [2], the log(IA) is -0.68. The outcome in assay [3], in assay [4], in assay [5] and in assay [6] was inactive.
